In ChEMBL document CHEMBL5260806, “Hydrogen peroxide activated quinone methide precursors with enhanced DNA cross-linking capability and cytotoxicity towards cancer cells” (Eur J Med Chem, 2017):

What was measured:
UACC-257 = assay: Anticancer activity against human UACC-257 cells assessed as cell growth inhibition at 10 uM incubated for 48 hrs by sulforhodamine B assay; format: functional; conditions: read-out: GI
LOX IMVI = assay: Anticancer activity against human LOX IMVI cells assessed as cell growth inhibition at 10 uM incubated for 48 hrs by sulforhodamine B assay; format: functional; conditions: read-out: GI
Summary of the method: (§1)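 NCI-60 screen: cell lines grown in RPMI 1640 with 5% FBS and 2 mM L-glutamine, plated in 96-well plates at 5,000–40,000 cells/well depending on doubling time. Each line has one single-dose arm at 10 µM and one dose-response arm giving GI50.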

CCRF-CEM = assay: Anticancer activity against human CCRF-CEM cells assessed as cell growth inhibition at 10 uM incubated for 48 hrs by sulforhodamine B assay; format: functional; conditions: read-out: GI; summary of the method: as §1
M14 [1] = assay: Anticancer activity against human M14 cells assessed as cell growth inhibition at 10 uM incubated for 48 hrs by sulforhodamine B assay; format: functional; conditions: read-out: GI; summary of the method: as §1
UO-31 = assay: Anticancer activity against human UO-31 cells assessed as cell growth inhibition at 10 uM incubated for 48 hrs by sulforhodamine B assay; format: functional; conditions: read-out: GI
SN12C = assay: Anticancer activity against human SN12C cells assessed as cell growth inhibition at 10 uM incubated for 48 hrs by sulforhodamine B assay; format: functional; conditions: read-out: GI
SNB-75 = assay: Anticancer activity against human SNB-75 cells assessed as cell growth inhibition at 10 uM incubated for 48 hrs by sulforhodamine B assay; format: functional; conditions: read-out: GI
SK-MEL-28 = assay: Anticancer activity against human SK-MEL-28 cells assessed as cell growth inhibition at 10 uM incubated for 48 hrs by sulforhodamine B assay; format: functional; conditions: read-out: GI
Summary of the method: (§2)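 NCI DTP 60-cell-line screen run at National Cancer Institute. Cells grown in RPMI 1640 with 5% fetal bovine serum and 2 mM L-glutamine, seeded at 5,000–40,000 cells/well depending on doubling time. Single-dose screen at 10 µM gives growth percentage; dose-response series gives GI50.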

NCI/ADR-RES = assay: Anticancer activity against human NCI/ADR-RES cells assessed as cell growth inhibition at 10 uM incubated for 48 hrs by sulforhodamine B assay; format: functional; conditions: read-out: GI; summary of the method: as §2
ACHN = assay: Anticancer activity against human ACHN cells assessed as cell growth inhibition incubated for 48 hrs by sulforhodamine B assay; format: functional; summary of the method: as §1
NCI-H226 = assay: Anticancer activity against human NCI-H226 cells assessed as cell growth inhibition incubated for 48 hrs by sulforhodamine B assay; format: functional; summary of the method: as §2
MCF7 = assay: Anticancer activity against human MCF7 cells assessed as cell growth inhibition at 10 uM incubated for 48 hrs by sulforhodamine B assay; format: functional; conditions: read-out: GI; summary of the method: as §2
SK-OV-3 = assay: Anticancer activity against human SK-OV-3 cells assessed as cell growth inhibition at 10 uM incubated for 48 hrs by sulforhodamine B assay; format: functional; conditions: read-out: GI; summary of the method: as §2
PC-3 = assay: Anticancer activity against human PC-3 cells assessed as cell growth inhibition at 10 uM incubated for 48 hrs by sulforhodamine B assay; format: functional; conditions: read-out: GI; summary of the method: as §2
EKVX = assay: Anticancer activity against human EKVX cells assessed as cell growth inhibition at 10 uM incubated for 48 hrs by sulforhodamine B assay; format: functional; conditions: read-out: GI; summary of the method: as §1
HOP-62 = assay: Anticancer activity against human HOP-62 cells assessed as cell growth inhibition at 10 uM incubated for 48 hrs by sulforhodamine B assay; format: functional; conditions: read-out: GI; summary of the method: as §1
SW-620 = assay: Anticancer activity against human SW620 cells assessed as cell growth inhibition incubated for 48 hrs by sulforhodamine B assay; format: functional
SF-268 = assay: Anticancer activity against human SF-268 cells assessed as cell growth inhibition incubated for 48 hrs by sulforhodamine B assay; format: functional; summary of the method: as §2
NCI-H522 = assay: Anticancer activity against human NCI-H522 cells assessed as cell growth inhibition at 10 uM incubated for 48 hrs by sulforhodamine B assay; format: functional; conditions: read-out: GI; summary of the method: as §2
M14 [2] = assay: Anticancer activity against human M14 cells assessed as cell growth inhibition incubated for 48 hrs by sulforhodamine B assay; format: functional; summary of the method: as §1
SR = assay: Anticancer activity against human SR cells assessed as cell growth inhibition at 10 uM incubated for 48 hrs by sulforhodamine B assay; format: functional; conditions: read-out: GI
Malme-3M = assay: Anticancer activity against human Malme-3M cells assessed as cell growth inhibition at 10 uM incubated for 48 hrs by sulforhodamine B assay; format: functional; conditions: read-out: GI; summary of the method: as §2
OVCAR-5 = assay: Anticancer activity against human OVCAR-5 cells assessed as cell growth inhibition incubated for 48 hrs by sulforhodamine B assay; format: functional; summary of the method: as §2
786-0 = assay: Anticancer activity against human 786-0 cells assessed inhibition of cell growth after 48 hrs by CellTiter-Glo luminescent assay; format: functional, cell-based; conditions: 786-0, 48 h
Summary of the method: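 Renal lines grown in RPMI 1640 with 5% FBS and 2 mM L-glutamine, plated at 5,000–10,000 cells/well in 384-well plates and held 2–3 h at 37 °C, 5% CO2. Compounds were made as 20 mM DMSO stocks, given as ten 2-fold serial dilutions diluted 1:100 into cells, and incubated 48 h. Read-out was CellTiter-Glo luminescence after 10 min at room temperature.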

GI50 (ACHN): 2000 nM | GI50 (NCI-H226): 2000 nM | GI50 (SW-620): 2000 nM | GI50 (OVCAR-5): 2000 nM | IC50 (786-0): 10800 nM
SMILES: COc1cc(CBr)c(B2OC(C)(C)C(C)(C)O2)c(CBr)c1
inhibition of growth at 10 µM (UACC-257): < 50% | inhibition of growth at 10 µM (LOX IMVI): < 50% | inhibition of growth at 10 µM (CCRF-CEM): < 50% | inhibition of growth at 10 µM (M14 [1]): < 50% | inhibition of growth at 10 µM (UO-31): < 50% | inhibition of growth at 10 µM (SN12C): < 50% | inhibition of growth at 10 µM (SNB-75): < 50% | inhibition of growth at 10 µM (SK-MEL-28): < 50% | inhibition of growth at 10 µM (NCI/ADR-RES): < 50% | inhibition of growth at 10 µM (MCF7): < 50% | inhibition of growth at 10 µM (SK-OV-3): < 50% | inhibition of growth at 10 µM (PC-3): < 50% | inhibition of growth at 10 µM (EKVX): < 50% | inhibition of growth at 10 µM (HOP-62): < 50% | GI50 (SF-268): 2000 nM | inhibition of growth at 10 µM (NCI-H522): < 50% | GI50 (M14 [2]): 2000 nM | inhibition of growth at 10 µM (SR): < 50% | inhibition of growth at 10 µM (Malme-3M): < 50%
